The source of these data is ChEMBL document CHEMBL1131930, “Synthetic [5,5] trans-fused indane lactones as inhibitors of thrombin” (Bioorg Med Chem Lett, 1999).

Structures are written as SMILES.

Assay [1] concerns the target T1, Prothrombin (Homo sapiens, UniProt P00734).
Assay [2] in a line: Activated partial thromboplastin time (APTT) 2x control using human plasma. The assay is classed as functional. The procedure, abridged:
(§1)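 Human plasma clotting; test compound added with a preincubation step before APTT measurement. The value is the compound concentration required to double the activated partial thromboplastin time. Lines with no significant effect were tested up to 100 µM.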

Assay [3] concerns the target Serine protease 1 (Homo sapiens) (UniProt P07477). Put plainly: Inhibitory activity against protease trypsin was determined.
Assay [4] is described as follows: Selectivity was determined.
Assay [5] deals with T1, Prothrombin. Briefly: Inhibitory activity against human thrombin was determined.
The species named for assay [6] is Homo sapiens. Briefly: Activated partial thromboplastin time (APTT) 2x control using human plasma; NE=no significant effect at 100 uM. In kind it is functional, cell-free. The method in brief: as §1

Serine protease 1 (Homo sapiens), sequence (P07477 whole entry): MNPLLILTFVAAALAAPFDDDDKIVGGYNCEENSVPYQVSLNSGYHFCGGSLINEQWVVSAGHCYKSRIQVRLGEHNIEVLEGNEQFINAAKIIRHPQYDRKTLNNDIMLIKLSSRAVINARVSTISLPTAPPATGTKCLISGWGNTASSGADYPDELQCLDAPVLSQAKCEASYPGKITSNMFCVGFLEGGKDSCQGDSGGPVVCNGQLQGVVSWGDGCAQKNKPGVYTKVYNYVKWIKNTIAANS

Consider `CCN(CC)C(=O)c1cccc(-c2ccc3c(c2)C[C@@H]2OC(=O)C(CCCCC(=N)N)[C@@H]32)c1` (some centres undefined), for which the K obs / 1 came to 420000 M⁻¹ s⁻¹ in assay [1] and 220000 M⁻¹ s⁻¹ in assay [3]. The APTT in assay [2] is 4 µM. The compound further yielded a Selectivity in assay [4] of 1.9.
As to `COc1cccc(-c2ccc3c(c2)C[C@@H]2OC(=O)C(CCCCC(=N)N)[C@@H]32)c1` (some centres undefined), the K obs / 1 in assay [1] is 96000 M⁻¹ s⁻¹; in assay [3], 36000 M⁻¹ s⁻¹. The compound further returned an APTT in assay [2] of 25 µM. This compound returned a Selectivity in assay [4] of 2.7.
Turning to `N=C(N)CCC[C@H]1C(=O)O[C@H]2Cc3ccccc3[C@@H]21`, the IC50 – broadly, the midpoint of a concentration-inhibition curve – in assay [5] came to 600 nM.
Turning to `N=C(N)CCCCC1C(=O)O[C@H]2Cc3ccc(-c4cccc(-c5ccccc5)c4)cc3[C@H]12` (some centres undefined), the results for the K obs / 1 in assay [1] and in assay [3] were 3.8e+06 M⁻¹ s⁻¹ and 110000 M⁻¹ s⁻¹, respectively. Moreover, the APTT in assay [2] turned out to be 85 µM. Further, in assay [4], the Selectivity was 35.
In assay [5], `CNC(=N)CCCC[C@H]1C(=O)O[C@H]2Cc3ccc(-c4ccc(O)cc4)cc3[C@@H]21` had an IC50 of 1600 nM.
For `CCN(CC)C(=O)c1cccc(-c2ccc3c(c2)[C@@H]2C(CCCCC(=N)N)C(=O)O[C@H]2C3)c1` (some centres undefined), the K obs / 1 in assay [1] was 1.1e+07 M⁻¹ s⁻¹; in assay [3] it was 200000 M⁻¹ s⁻¹. The same compound registered an APTT in assay [2] of 40 µM. The compound also gave a Selectivity in assay [4] of 55.
Regarding `N=C(N)CCCCC1C(=O)O[C@H]2Cc3ccc(-c4ccc(O)cc4)cc3[C@H]12` (some centres undefined), the K obs / 1 in assay [1] is 270000 M⁻¹ s⁻¹. The APTT in assay [2] turned out to be 42 µM. This compound also returned an IC50 in assay [5] of 9 nM.
On to `COc1cccc(-c2ccc3c(c2)C[C@@H]2OC(=O)C(C)(CCCCC(=N)N)[C@@H]32)c1` (some centres undefined), for which the midpoint of inhibition in assay [5], the IC50, lay at 1800 nM. The APTT result in assay [6] was “No effect”.
Take `N=C(N)CCCCC1C(=O)O[C@H]2Cc3ccccc3[C@H]12` (some centres undefined): the K obs / 1 in assay [1] came out at 4200 M⁻¹ s⁻¹. Also, the APTT in assay [2] was 100 µM. Also, the IC50 in assay [5] amounted to 77 nM.
`N=C(N)CCCCC1C(=O)O[C@H]2Cc3cc(-c4ccc(O)cc4)ccc3[C@H]12` (some centres undefined) registered a K obs / 1 in assay [1] of 33000 M⁻¹ s⁻¹. Moreover, in assay [2], the APTT turned out to be 27 µM.
Turning to `NC(N)=NCCC[C@H](NC(=O)[C@@H]1CCCN1C(=O)[C@H](N)Cc1ccccc1)C(=O)CCl`, in assay [2], the APTT came to 1.8 µM.
For the compound `N=C(N)CCCCC1C(=O)O[C@H]2Cc3cc(-c4cccc(-c5ccccc5)c4)ccc3[C@H]12` (some centres undefined), the K obs / 1 in assay [1] is 160000 M⁻¹ s⁻¹. The APTT entry in assay [6] was “No effect”.
In the case of `NC(N)=NCCC[C@H](NC(=O)[C@H]1CCCN1C(=O)[C@H](N)Cc1ccccc1)C(=O)CCl`, the K obs / 1 in assay [1] worked out at 1.6e+07 M⁻¹ s⁻¹.
The compound `N=C(N)CCCCC1C(=O)O[C@H]2Cc3ccc(-c4ccccc4)cc3[C@H]12` (some centres undefined) returned a K obs / 1 in assay [1] of 490000 M⁻¹ s⁻¹. Moreover, the APTT in assay [2] was 60 µM.
As for `N=C(N)CCCCC1C(=O)O[C@H]2Cc3cc(-c4ccccc4)ccc3[C@H]12` (some centres undefined), the K obs / 1 in assay [1] stood at 48000 M⁻¹ s⁻¹; in assay [3], 20000 M⁻¹ s⁻¹. Also, the APTT in assay [2] stood at 50 µM. This compound displayed a Selectivity in assay [4] of 2.4.
In the case of `C/N=C(/N)CCCC[C@H]1C(=O)O[C@H]2Cc3ccc(-c4ccc(O)cc4)cc3[C@@H]21`, in assay [6], the APTT entry is “No effect”.
